Most compounds without a hit are left out; they make up all but 1.8% or so of the library.
DDE Tn6 FP inh: inhibitors of Tn6 peptide binding to human fibrin DD(E); P02675; Fibrin DD(E) TRITC-Tn6 fluorescence polarization displacement; inhibition, % at 8.3 µM; 370,000 compounds, 0.21% hits; AID 720509;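 active means inhibition above a per-campaign cutoff: mean of compounds within control limits plus 3 SD, cut at about 15% in these data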;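 further: 0% = median of all compound wells on the plate and 100% = blocking peptide control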
ARNT-TACC3 inh: disrupts binding between human ARNT and TACC3; 390,000 compounds, 0.66% hits; inhibition, % at 9.99 µM; AlphaScreen His-ARNT PAS-B/GST-TACC3 binding, luminescence; TACC3 fragment carries E629A point mutation; Q9Y6A5;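 active means mean inhibition of replicates at least 50% and at least half of replicates each reaching 50%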;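 further: 0% = complete ARNT plus TACC3 wells and 100% = ARNT alone without TACC3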
CAL PDZ FP-1: CAL PDZ (human) peptide binding inhibition; Q9HD26; purified CAL PDZ, TMR-peptide fluorescence polarization, 1 h; inhibition, % at 24.9 µM; 300,000 compounds, 0.92% hits; AID 602252;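 active means mean inhibition of at least 30% with at least half of replicates also reaching 30%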;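 further: 0% = DMSO neutral control and 100% = excess unlabeled competitor peptide PRC23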
Tn7 DDE FP: disrupts Tn7 cyclic peptide binding to fibrin D-Dimer-E complex; P02675; FP displacement of FITC-Tn7 peptide from fibrin DD(E); 0% = median of compound wells per plate; inhibition, % at 8.3 µM; 370,000 compounds, 0.13% hits; AID 720508;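 active means inhibition above the mean of compounds falling within the control limits plus 3 SD of them, cut at about 14% in these data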;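 further: 0% = plate median of compound wells and 100% = 10 µM Aha-Tn7 peptide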
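assay system = human clot-derived fibrin DD(E) complex | quantity = Fibrin-DD(E) at 2 µM final | timing = 10 min preincubation, 3 h with tracer, room temperature | signal = fluorescence polarization | measure = percent inhibition | benchmarks = high control wells with 10 µM unlabelled Aha-Tn7 peptide (full inhibition) | replicates = singlicate testing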
GRK2 inh: inhibitors of human GRK2 displacing RNA aptamer; P25098; bead flow cytometry, FAM-aptamer displacement from GRK2; inhibition of aptamer binding, % at 10 µM; 330,000 compounds, 0.59% hits; AID 488847;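 active means inhibition of aptamer binding above 40%, roughly 3 SD of noise, on plates passing a quality check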;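 further: median bead fluorescence of bound FAM aptamer so fluorescent compounds give negative values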
Target sequence (P25098 whole entry, looked up): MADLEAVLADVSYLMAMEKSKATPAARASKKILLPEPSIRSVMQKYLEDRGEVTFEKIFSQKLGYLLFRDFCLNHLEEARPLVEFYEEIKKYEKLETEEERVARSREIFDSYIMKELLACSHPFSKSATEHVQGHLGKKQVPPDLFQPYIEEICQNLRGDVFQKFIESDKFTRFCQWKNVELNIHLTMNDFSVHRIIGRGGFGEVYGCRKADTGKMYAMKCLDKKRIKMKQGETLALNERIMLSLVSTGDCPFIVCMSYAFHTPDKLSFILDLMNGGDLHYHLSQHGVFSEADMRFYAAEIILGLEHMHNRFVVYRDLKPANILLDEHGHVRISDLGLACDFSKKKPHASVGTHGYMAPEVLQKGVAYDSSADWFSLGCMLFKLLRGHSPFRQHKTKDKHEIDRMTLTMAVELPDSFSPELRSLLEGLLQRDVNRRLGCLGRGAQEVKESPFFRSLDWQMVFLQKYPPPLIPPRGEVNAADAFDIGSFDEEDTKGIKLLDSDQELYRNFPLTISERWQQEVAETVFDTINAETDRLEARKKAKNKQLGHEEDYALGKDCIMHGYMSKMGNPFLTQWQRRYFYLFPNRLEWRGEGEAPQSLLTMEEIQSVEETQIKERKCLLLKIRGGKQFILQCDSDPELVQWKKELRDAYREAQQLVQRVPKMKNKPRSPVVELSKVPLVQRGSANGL
CAL PDZ FP-2: blocks peptide binding to human CAL PDZ domain | Q9HD26 | purified CAL PDZ, TMR-peptide fluorescence polarization, 1 h | inhibition, % at 20 µM | 330,000 compounds, 0.02% hits | AID 504414;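 active means highest replicate inhibition of at least 40%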;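 further: plate controls were DMSO neutral control wells for no effect and unlabeled competitor peptide control wells for full effect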
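Material – purified CerCALP PDZ construct · Detection – FP readout, S and P plane fluorescence · Measure – percent inhibition from loss of millipolarization · Controls – unlabelled peptide for full inhibition, DMSO wells as neutral · Probe or stimulus – TMR-labelled reporter peptide T*-PRC34 bound in PDZ groove · Times – 1 h at RT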
ARNT Alpha ctr-1: counter-screen for ARNT/TACC3 inhibitors: AlphaScreen artifacts; shares compounds with ARNT-TACC3 inh; His-ARNT PASB-GST AlphaScreen artifact counter-screen, luminescence; AC50, µM (top dose mostly 68 µM), for the others: at the top dose activity change, negative = signal decrease; 1,200 compounds, 50% hits; AID 651705;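 active means every separate test run was called active for a drop in luminescence, with AC50 within twice the top valid dose, actives reach about 71 µM in these data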
ARNT Alpha ctr-2: AlphaScreen artifact flagged for ARNT-TACC3 inhibitors; Dual-tagged His-ARNT PASB-GST AlphaScreen artifact counter-screen; AC50, µM; 45 compounds, 70% hits; shares compounds with ARNT-TACC3 inh;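 active means luminescence drop, with half-maximal potency fitted within twice the sample's top valid dose, cut at about 70 µM in these data; inactive means the rest, including signal moving the wrong way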
The depositor's hits bear a star; x = no result shown; + = active, no number; [ ] = remark or other dose.

SMILES	DDE Tn6 FP inh	ARNT-TACC3 inh	CAL PDZ FP-1	Tn7 DDE FP	GRK2 inh	CAL PDZ FP-2	ARNT Alpha ctr-1	others
CCOC(=O)C(NCc1ccccn1)(NC(=O)c1cccnc1)C(F)(F)F (stereo not drawn)	8.2	65.7*	-4.4	2.5	0.0	0.3	-16.3%
Cc1[nH]n(-c2ccccc2)c(=O)c1/C=N/NC(=O)COc1ccccc1[N+](=O)[O-]	-4.1	59.0*	-0.9	3.0	2.0	-1.0	-26.3%
Cc1ccc(-n2c(-c3ccc(Br)cc3)c[n+]3c2CCc2ccc4cccnc4c2-3)cc1	-8.3	58.8*	-3.0	-4.5	0.0	-7.4	-11.1%
O=C(C[C@@H]1CC[C@@H]2NC[C@@H](O)COC[C@H]2O1)Nc1nccs1	x	1.9	x	x	x	x	x
COc1cc(CN2CCC(CO)(CCOc3ccccc3)CC2)cc(OC)c1	5.0	-8.6	4.9	2.1	0.0	0.3	x
O=C(C[C@@H]1CC[C@@H]2[C@H](COC[C@@H](O)CN2Cc2nccs2)O1)NCc1ccc(F)cc1	x	-5.0	x	x	x	x	x
O=C(Nc1ccc2c(c1)OCO2)N[C@@H]1CC[C@@H](CCNC(=O)C2CC2)O[C@@H]1CO	x	-11.7	x	x	x	x	x
O=S(=O)(N[C@H]1CC[C@H](CCn2cc(-c3ccccn3)nn2)O[C@H]1CO)c1cccc(F)c1	x	67.0*	x	x	x	x	43.2µM*
O=C(NC(Cc1ccccc1)C(=O)O)/C(=C/c1ccc([N+](=O)[O-])cc1)NC(=O)c1ccc(Br)o1 (stereo not drawn)	-1.6	-10.6	-3.2	2.1	2.0	-3.1	x
COc1ccc(C(=O)N2C[C@H]3[C@@H](c4ccccc42)[C@@H](CO)N3Cc2ccccc2)cc1	x	-1.7	x	x	x	x	x
O=C(C[C@H]1CC[C@H]2[C@@H](COC[C@@H](O)CN2S(=O)(=O)c2ccccc2Cl)O1)NCc1ccccc1Cl	x	7.9	x	x	x	x	x
C#CCOCCOCCOCCNc1nc(N2CCN(C(=O)[C@H](CC(N)=O)n3cc([C@@H](N)CC(N)=O)nn3)CC2)nc(N2CCN(C(=O)[C@H](CC(N)=O)n3cc([C@@H](N)CC(N)=O)nn3)CC2)n1	-0.9	45.8*	1.1	1.7	0.0	-0.7	-7.4%
COc1cccc(/C=N/NC(=O)CSc2ccccc2C)c1O	-1.7	13.7	-2.5	0.7	0.0	-2.0	x
COc1ccc(C2=C(C)CC(C)(C)NC2=O)cc1OC	-10.7	+	-1.3	-3.8	0.0	-0.3	5.0%
O=C(CC1CC1)Nc1ccc2c(c1)[C@H]1C[C@H](CC(=O)N3CCOCC3)O[C@@H](CO)[C@H]1O2	x	-1.9	x	x	x	x	x
COc1ccccc1C(=O)Nc1ccccc1N1CCCCC1	-8.0	14.1*	6.9	-11.5	0.0	0.1	5.5%
O=S(=O)(Nc1cccc(-c2nc3cccnc3s2)c1)c1cccs1	-15.0	1.2	-1.4	-1.5	0.0	-3.5	x
C/C(CC(=O)NCc1ccccc1Cl)=N/NC(=O)c1ccccn1	2.3	26.2*	x	-4.9	1.0	-1.6	2.1%
O=C(C[C@H]1C=C[C@@H](NC(=O)C2CC2)[C@@H](CO)O1)Nc1nccs1	x	33.9*	x	x	x	x	-3.3%[38 µM]
COc1ccccc1NC(=O)N1C[C@@H](C)[C@H](OC)CN(C)C(=O)c2cc(NC(=O)c3cc(C)on3)ccc2OC[C@H]1C	x	26.9	x	x	x	x	x
Cc1ccc(F)cc1NC(=O)CCc1c(C)nn(-c2ccc(N3CCCCC3)nn2)c1C	-1.0	5.4	3.3	-4.6	1.0	-1.8	x
O=C(CSc1n[nH]c(-c2ccccn2)n1)Nc1cccc(Cl)c1	6.2	55.5*	-6.4	7.0	0.0	-0.9	13.6µM*
O=C(CSc1ncnc2sc3c(c12)CCC3)Nc1ccccc1C(=O)O	-2.7	-0.9	-3.7	-1.2	1.0	-1.3	x
C[C@@H](NC(=O)C[C@H]1C=C[C@@H](NC(=O)Nc2ccc3c(c2)OCO3)[C@@H](CO)O1)c1ccccc1	x	-6.5	x	x	x	x	x
Cc1ccc(C(=O)Nc2nc(-c3ccccn3)cs2)cc1S(=O)(=O)N1CCOCC1	-6.5	66.2*	-3.8	-0.9	0.0	-3.8	23.5µM*	ARNT Alpha ctr-2=10*
